Test results from ChEMBL document CHEMBL5058577, “EUbOPEN Chemogenomics Library 2 (Multiplex)” (2022).

Test system: HEK-293T
Assay: Multiplex assay against HEK293T
Format: toxicity, cell-based
Settings: human
How it was run: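 Live cells carried four stains from seeding: Hoechst33342, BioTracker Green Microtubule Cytoskeleton Dye, MitoTracker Red and Annexin V Alexa Fluor 680. They were imaged on a CQ1 microscope at 37°C and 5% CO2 after compound addition. Using CellPathfinder machine-learning gating, cells were split into Hoechst high-intensity objects or normal cells, normal cells into healthy, pyknosed or fragmented nuclei, and pyknosed cells into mitotic or apoptotic; tubulin, mitochondrial-mass and membrane-permeability phenotypes are per cents of healthy-nucleus cells.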

[1] = 12 h, 1 µM, compound concentration 1 uM, replicate 1
[2] = 12 h, 1 µM, compound concentration 1 uM, replicate 2
[3] = 12 h, 10 µM, compound concentration 10 uM, replicate 1
[4] = 12 h, 10 µM, compound concentration 10 uM, replicate 2
[5] = 24 h, 1 µM, compound concentration 1 uM, replicate 1
[6] = 24 h, 1 µM, compound concentration 1 uM, replicate 2
[7] = 24 h, 10 µM, compound concentration 10 uM, replicate 1
[8] = 24 h, 10 µM, compound concentration 10 uM, replicate 2
[9] = 48 h, 1 µM, compound concentration 1 uM, replicate 1
[10] = 48 h, 1 µM, compound concentration 1 uM, replicate 2
[11] = 48 h, 10 µM, compound concentration 10 uM, replicate 1
[12] = 48 h, 10 µM, compound concentration 10 uM, replicate 2

Compound: Cl.N=C(N)NC(=O)Cc1c(Cl)cccc1Cl [GUANFACINE HYDROCHLORIDE]
- Population Apoptotic (%) [1]: 29%
- Population Fragmented Nuclei (%) [1]: 3%
- Population Healthy Nuclei (%) [1]: 84%
- Population Hoechst High Intensity Objects (%) [1]: 7%
- Population Membrane Permeable-Phenotype (%) [1]: 0%
- Population Mitochondria Different-Phenotype (%) [1]: 46%
- Population Mitotic Cells (%) [1]: 70%
- Population Normal (%) [1]: 92%
- Population Pyknosed Nuclei (%) [1]: 11%
- Population Tubulin-Different-Phenotype (%) [1]: 31%
- Total Cell Count [1]: 384
- Population Apoptotic (%) [2]: 47%
- Population Fragmented Nuclei (%) [2]: 5%
- Population Healthy Nuclei (%) [2]: 76%
- Population Hoechst High Intensity Objects (%) [2]: 12%
- Population Mitochondria Different-Phenotype (%) [2]: 67%
- Population Mitotic Cells (%) [2]: 52%
- Population Normal (%) [2]: 87%
- Population Pyknosed Nuclei (%) [2]: 17%
- Total Cell Count [2]: 289
- Population Apoptotic (%) [3]: 52%
- Population Fragmented Nuclei (%) [3]: 12%
- Population Healthy Nuclei (%) [3]: 67%
- Population Hoechst High Intensity Objects (%) [3]: 7%
- Population Membrane Permeable-Phenotype (%) [3]: 0%
- Population Mitochondria Different-Phenotype (%) [3]: 61%
- Population Mitotic Cells (%) [3]: 47%
- Population Normal (%) [3]: 92%
- Population Pyknosed Nuclei (%) [3]: 20%
- Population Tubulin-Different-Phenotype (%) [3]: 43%
- Total Cell Count [3]: 296
- Population Apoptotic (%) [4]: 34%
- Population Fragmented Nuclei (%) [4]: 8%
- Population Healthy Nuclei (%) [4]: 77%
- Population Hoechst High Intensity Objects (%) [4]: 10%
- Population Mitochondria Different-Phenotype (%) [4]: 69%
- Population Mitotic Cells (%) [4]: 65%
- Population Normal (%) [4]: 89%
- Population Pyknosed Nuclei (%) [4]: 14%
- Population Tubulin-Different-Phenotype (%) [4]: 38%
- Total Cell Count [4]: 365
- Population Apoptotic (%) [5]: 36%
- Population Fragmented Nuclei (%) [5]: 8%
- Population Healthy Nuclei (%) [5]: 80%
- Population Hoechst High Intensity Objects (%) [5]: 4%
- Population Membrane Permeable-Phenotype (%) [5]: 0%
- Population Mitochondria Different-Phenotype (%) [5]: 27%
- Population Mitotic Cells (%) [5]: 63%
- Population Normal (%) [5]: 95%
- Population Pyknosed Nuclei (%) [5]: 11%
- Population Tubulin-Different-Phenotype (%) [5]: 21%
- Total Cell Count [5]: 493
- Population Apoptotic (%) [6]: 50%
- Population Fragmented Nuclei (%) [6]: 4%
- Population Healthy Nuclei (%) [6]: 83%
- Population Hoechst High Intensity Objects (%) [6]: 10%
- Population Mitochondria Different-Phenotype (%) [6]: 42%
- Population Mitotic Cells (%) [6]: 50%
- Population Normal (%) [6]: 89%
- Population Tubulin-Different-Phenotype (%) [6]: 19%
- Total Cell Count [6]: 344
- Population Apoptotic (%) [7]: 46%
- Population Fragmented Nuclei (%) [7]: 11%
- Population Healthy Nuclei (%) [7]: 75%
- Population Hoechst High Intensity Objects (%) [7]: 7%
- Population Membrane Permeable-Phenotype (%) [7]: 0%
- Population Mitochondria Different-Phenotype (%) [7]: 48%
- Population Mitotic Cells (%) [7]: 53%
- Population Normal (%) [7]: 92%
- Population Pyknosed Nuclei (%) [7]: 12%
- Population Tubulin-Different-Phenotype (%) [7]: 39%
- Total Cell Count [7]: 343
- Population Apoptotic (%) [8]: 36%
- Population Fragmented Nuclei (%) [8]: 6%
- Population Healthy Nuclei (%) [8]: 83%
- Population Hoechst High Intensity Objects (%) [8]: 9%
- Population Mitochondria Different-Phenotype (%) [8]: 50%
- Population Mitotic Cells (%) [8]: 63%
- Population Normal (%) [8]: 90%
- Population Pyknosed Nuclei (%) [8]: 10%
- Population Tubulin-Different-Phenotype (%) [8]: 27%
- Total Cell Count [8]: 454
- Population Apoptotic (%) [9]: 15%
- Population Fragmented Nuclei (%) [9]: 15%
- Population Healthy Nuclei (%) [9]: 78%
- Population Hoechst High Intensity Objects (%) [9]: 2%
- Population Membrane Permeable-Phenotype (%) [9]: 1%
- Population Mitochondria Different-Phenotype (%) [9]: 22%
- Population Mitotic Cells (%) [9]: 84%
- Population Normal (%) [9]: 97%
- Population Pyknosed Nuclei (%) [9]: 6%
- Population Tubulin-Different-Phenotype (%) [9]: 21%
- Total Cell Count [9]: 680
- Population Apoptotic (%) [10]: 34%
- Population Fragmented Nuclei (%) [10]: 10%
- Population Healthy Nuclei (%) [10]: 79%
- Population Hoechst High Intensity Objects (%) [10]: 7%
- Population Membrane Permeable-Phenotype (%) [10]: 0%
- Population Mitochondria Different-Phenotype (%) [10]: 32%
- Population Mitotic Cells (%) [10]: 65%
- Population Normal (%) [10]: 92%
- Population Pyknosed Nuclei (%) [10]: 9%
- Population Tubulin-Different-Phenotype (%) [10]: 14%
- Total Cell Count [10]: 560
- Population Apoptotic (%) [11]: 47%
- Population Fragmented Nuclei (%) [11]: 17%
- Population Healthy Nuclei (%) [11]: 73%
- Population Hoechst High Intensity Objects (%) [11]: 6%
- Population Membrane Permeable-Phenotype (%) [11]: 0%
- Population Mitochondria Different-Phenotype (%) [11]: 31%
- Population Mitotic Cells (%) [11]: 52%
- Population Normal (%) [11]: 93%
- Population Pyknosed Nuclei (%) [11]: 9%
- Population Tubulin-Different-Phenotype (%) [11]: 14%
- Total Cell Count [11]: 421
- Population Apoptotic (%) [12]: 50%
- Population Fragmented Nuclei (%) [12]: 12%
- Population Healthy Nuclei (%) [12]: 80%
- Population Hoechst High Intensity Objects (%) [12]: 10%
- Population Mitochondria Different-Phenotype (%) [12]: 33%
- Population Mitotic Cells (%) [12]: 50%
- Population Normal (%) [12]: 89%
- Population Pyknosed Nuclei (%) [12]: 6%
- Population Tubulin-Different-Phenotype (%) [12]: 20%
- Total Cell Count [12]: 612
